Data set [1] relates to Jurkat-CN cells. As to the kind of experiment: PS exposure. Conditions: 24 h. The class given is cell-based, human. The essentials:
(§1)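 Jurkat cells with Bak knocked down by RNA interference, and empty-vector controls (CN), were exposed to test compound for 24 h; cisplatin at 25 μM served as reference. Samples were diluted to 1 ml and read by flow cytometry.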

The subject of data set [2] is Jurkat-shBak cells. As to the kind of experiment: PS exposure. Conditions: 24 h. The class given is cell-based, human. An outline of the steps:
as §1

Data set [3] has as its system Jurkat-CN cells. As to the kind of experiment: Necrotic versus apoptotic cell death, Trypan blue staining and morphology. The format is cell-based, human. As to conditions: control Jurkat cells, 24 h. The essentials: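 Jurkat-CN (empty-vector) and Jurkat-shBak cells were treated with test compound or cisplatin for 24 h, then stained with Trypan blue. Stained cells were scored as necrotic. Unstained cells showing blebbing and/or chromatin condensation were scored as apoptotic. Values are mean ± SD of three independent experiments.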

The next data set relates to PBMC from healthy donors. As to the kind of experiment: Cytotoxicity, cell death by annexinV-PE labeling and flow cytometry, 24 h. The class given is cell-based, human. As to conditions: 25 μM. An outline of the steps: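 PBMC came from healthy donors, were freshly isolated by Ficoll-Paque density centrifugation and kept in complete RPMI 1640 medium. They were exposed to a range of test compound concentrations for 24 h. Positive cells were quantified by flow cytometry. Values are mean ± SD of three independent experiments.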

The conditions of data set [4]: cited from earlier work.
For data set [5], the system named is Jurkat cells. In words: Growing potential after removal of compounds and NAC, Trypan blue counting. The format is cell-based, human. As to conditions: 24h treatment with compound alone, viable cells 24 h and 48 h after removal. The essentials:
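Jurkat cells were treated with test compound, with or without NAC, for 24 h. They were then washed and transferred to fresh medium. Total cell number and viability were measured 24 and 48 h after removal of compound and NAC, by Trypan blue staining and counting in a Neubauer haemocytometer. Values are mean ± SD of three independent experiments.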

In data set [6] the test system is Jurkat cells. In words: Protection by antioxidants. Conditions: 24 h, superoxide scavenger MnTBAP. The class given is cell-based, human. An outline of the steps:
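Jurkat cells were cultured for 24 h with test compound alone or together with MnTBAP (superoxide anion scavenger), glutathione or N-acetylcysteine. Collapse of mitochondrial transmembrane potential was measured at the end by flow cytometry. Values are mean ± SD of 4 independent experiments.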

Data set [7] relates to Jurkat cells. In words: Cytotoxicity, cell death by annexinV-PE labeling and flow cytometry, 24 h. The class given is cell-based, human. An outline of the steps: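 Jurkat (clone E6.1) in RPMI 1640 with 5% FCS, L-glutamine and penicillin/streptomycin, seeded at 3×10⁵ cells/ml. Cells were exposed to a range of test compound concentrations for 24 h. Fluorescent cells were counted by flow cytometry. Values are mean ± SD of three independent experiments.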
(In general: A flow cytometer gives signals particle by particle.)

Data set [8] concerns Jurkat-shBak cells. As to the kind of experiment: Necrotic versus apoptotic cell death, Trypan blue staining and morphology. Conditions: 24 h. The format is cell-based, human.

Some results are limits rather than exact numbers.

The source of these data is PMC3201811 (Journal of inorganic biochemistry, 2011).

One may read the IC50 as the concentration that inhibits the measured activity by half.

`N.N.[Cl][Pt][Cl]` [cisplatin, reference compound]: the death of cells result in the data set on Jurkat-CN cells [1] (25 μM, Jurkat control (CN) cells) was “around 60%”. Also, the “sensitivity of Jurkat-shBak cells, in words” value with Jurkat-shBak cells [2] was “completely resistant”.
Take “[Au{κ^2-C,N-C6H4(PPh2=N(C6H5)-2}(P{Cp(m-C6H4-SO3Na)2} 3)Cl]PF6 [compound 3]”: the “type of cell death (necrosis versus apoptosis)” value with Jurkat-CN cells [3] was “necrosis and apoptosis at similar levels”; in the data set on Jurkat-shBak cells [8], “both apoptotic and necrotic cell death were prevented”. Further, the “cells bound annexin V-PE” value in the data set with Jurkat-CN cells [1] (10 μM, control Jurkat cells) is reported as “around 50%”. The same compound yielded a dead cells with PBMC from healthy donors of 33.5%. Also, in data set [4], the “time stable in solution” value was at most 24 h. Besides, the “growing potential after transfer to fresh medium” value in the data set with Jurkat cells [5] is listed as “A fraction of cells”. For the same compound, the “protection from toxicity by MnTBAP” value in the data set with Jurkat cells [6] was “almost completely protected”. Besides, the “sensitivity of Jurkat-shBak cells, in words” value in the data set with Jurkat-shBak cells [2] is “almost completely resistant”. For the same compound, in the data set on Jurkat cells [7], the IC50 is 16.1 µM. Also, the killing of cells in the data set on Jurkat cells [7] (25 μM) is 96%.
